Assay results from different studies.
Lines come from different studies, so protocols differ.
Organism: Enterobacter cloacae
Read-out: microbial growth

With `C/C(=C\c1ccc(C#N)cc1)C(=O)Nc1ccc(C(=O)N[C@@H](CC(N)=O)C(=O)Nc2ccc(C(=O)Nc3ccc(C(=O)Nc4ccc(C(=O)O)cc4)c(O)c3OC(C)C)cc2)cc1` the MIC was > 64 µg/mL (DSM30054).
`CC(C)CNc1nc(Cl)c2c(c1O)C(=O)C1=C(O)[C@]3(O)C(=O)C(C(N)=O)=C(O)[C@@H](N(C)C)[C@@H]3C[C@@H]1C2.Cl.Cl.Cl` has an MIC of > 32 µg/mL (broth dilution; ATCC13047).
For `C[C@@H](O)[C@H]1C(=O)N2C(C(=O)O)=C(S[C@@H]3CN[C@H](C(=O)N(C)C)C3)[C@H](C)[C@H]12`, the MIC was 1.3 µM.
`CO[C@@H](C(N)=O)[C@H](NC(=O)c1ccc(NC(=O)c2ccc(C#N)cc2)cc1)C(=O)Nc1ccc(C(=O)Nc2ccc(C(=O)Nc3ccc(C(=O)O)cc3)c(O)c2OC(C)C)cc1` gave an MIC of > 64 µg/mL (DSM30054).
`CNC(=O)c1cc(Oc2ccc(NC(=O)Nc3ccc(Cl)c(C(F)(F)F)c3)cc2)ccn1` has an MIC of > 100 µM (DSM30054).
The MIC of `CN(C)[C@@H]1C(O)=C(C(N)=O)C(=O)[C@@]2(O)C(O)=C3C(=O)c4c(cc5ccc(CN6CC(F)(F)C6)cc5c4O)C[C@H]3C[C@@H]12` is reported as 32 µg/mL (broth dilution; ATCC13047).
The MIC of `Cc1nc(Cl)c2c(c1O)C(=O)C1=C(O)[C@]3(O)C(=O)C(C(N)=O)=C(O)[C@@H](N(C)C)[C@@H]3C[C@@H]1C2.Cl` is reported as 32 µg/mL (broth dilution; ATCC13047).
`CN(C)CCOc1c2c(c(O)c3cc(CN4CCC4)ccc13)C(=O)C1=C(O)[C@]3(O)C(=O)C(C(N)=O)=C(O)[C@@H](N(C)C)[C@@H]3C[C@@H]1C2` gave an MIC of > 32 µg/mL (broth dilution; ATCC13047).
With `CN(C)[C@@H]1C(O)=C(C(N)=O)C(=O)[C@@]2(O)C(O)=C3C(=O)c4c(O)cnc(Cl)c4C[C@H]3C[C@@H]12.Cl` the MIC was 8 µg/mL (broth dilution; ATCC13047).
With `O=C(Nc1ccc2c(c1)OC(F)(F)O2)Nc1ccc(Cl)c(C(F)(F)F)c1` the MIC was > 100 µM (DSM30054).
`Cc1c(CN(C)C(=O)/C=C/c2cnc3c(c2)CC(CCN)C(=O)N3)oc2ccccc12.Cl` (centres unmarked) gave an MIC of 16 µg/mL (broth dilution; BAA2341).
